Assay outcomes (PubChem)
PPC-1+TRAIL kill: kills PPC-1 cancer cells in the presence of TRAIL; AID 1443; cell killing (% activity), % at 4 µM or 5 µM; PPC-1 cells + TRAIL, ATPLite viability luminescence; 220,000 compounds, 0.41% hits;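 active = cell killing above 50% in the first pass at 4 µM, then a duplicate retest at 5 µM averaging 50% or more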
MIN6 prolif: MIN6 beta-cell proliferation induction | MIN6 cells proliferation, ATPlite luminescence, 48 h; cells starved in 0.2% serum; 100% = growth in 10% serum | proliferation, % at 10 µM | 330,000 compounds, 0.29% hits;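 active = compounds whose signal lies at least 3.5 SD above the mean of all wells on their plate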
TRAIL sens C8: caspase-8 TRAIL sensitization; NB7+C8 cells + TRAIL, ATPlite viability luminescence; inhibition (viability loss, TRAIL sensitization), % at 10 µM; 360,000 compounds, 1% hits;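 active = compounds causing at least 50% loss of cell viability in the single-dose screen, relative to plate controls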
FLuc inhib CS: inhibits firefly luciferase, flagging false hits in luciferase inhibition screens; P08659; ATPLite firefly luciferase biochemical luminescence, 10 min; inhibition, % at 10 µM; 200,000 compounds, 1.5% hits; AID 1006;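 active = inhibition above about 50% when tested at 10 µM, limit read from the data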
Target sequence (P08659 whole entry, looked up): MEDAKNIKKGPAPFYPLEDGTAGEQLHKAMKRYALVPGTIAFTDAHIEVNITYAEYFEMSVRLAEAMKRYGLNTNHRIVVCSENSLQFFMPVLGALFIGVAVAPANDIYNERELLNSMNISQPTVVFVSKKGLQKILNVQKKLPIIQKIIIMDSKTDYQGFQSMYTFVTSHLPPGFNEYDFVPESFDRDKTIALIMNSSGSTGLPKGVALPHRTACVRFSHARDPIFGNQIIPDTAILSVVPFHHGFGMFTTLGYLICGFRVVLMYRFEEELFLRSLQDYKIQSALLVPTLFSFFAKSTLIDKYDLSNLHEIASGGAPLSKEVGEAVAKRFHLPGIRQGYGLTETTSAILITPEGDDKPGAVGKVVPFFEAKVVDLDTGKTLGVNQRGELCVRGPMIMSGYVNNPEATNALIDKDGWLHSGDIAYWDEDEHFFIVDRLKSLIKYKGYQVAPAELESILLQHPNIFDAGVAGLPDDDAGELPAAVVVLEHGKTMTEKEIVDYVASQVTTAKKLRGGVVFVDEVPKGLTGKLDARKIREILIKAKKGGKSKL
FLuc act counter: affects firefly luciferase, flagging false hits in luciferase stimulation screens. activation factor at 10 µM. 200,000 tested, under 10 active. AID 1027. ATPlite luciferase biochemical, luminescence, 10 min; 0 = ATP-free wells, 1 = DMSO control;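 active = luciferase activation factor, scaled between plate controls, of at least 2 with compound at 10 µM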
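Material: Luciferase/luciferin reagent mix; Doses: test compounds dosed from 2 mM stocks in 100% DMSO; Schedule: 10 min incubation after luciferase reagent addition, room temperature; Measured by: luminescence from luciferase reaction; Read-out: luminescence gain marking luciferase activators.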
iPSC survival up: increases survival of single human iPS cells; hiPSC single-cell survival, ATPlite luminescence; 100% = ROCK inhibitor wells, 0% = DMSO; survival enhancement, % at 20 µM; 360,000 compounds, 0.044% hits; AID 602274; in the data active = survival enhancement above about 18%;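 also: cells exposed to compounds for 16 hours before the ATP read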
PPC-1 tox: PPC-1 cell cytotoxicity; 1,200 compounds, 50% hits; PPC-1 viability, ATPlite luminescence, overnight; shares compounds with PPC-1+TRAIL kill; cytotoxicity, % at 5 µM; AID 1447;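 active = reconfirmed compounds whose average cytotoxicity reaches 50% or more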
Each line names hits and unclear results; the compound was inactive in the other large screens (follow-up assays come after a bar, where shown). The list is not random: actives were taken first. Their share in the collection is about 1.8%.

O=C(O)CC1=C(O)C(=O)N(c2ccccc2)C1c1ccccc1 (centres undefined)	none | PPC-1 tox inactive
CCCCN1C=CC(=C2C(=O)c3ccccc3C2=O)C=C1	PPC-1+TRAIL kill 95.6, TRAIL sens C8 94.8, FLuc inhib CS 97.5 | PPC-1 tox 95.9
CCOc1ccc(OCC(=O)Nc2nccs2)cc1	TRAIL sens C8 66, FLuc inhib CS 83 | PPC-1 tox 52
CCCn1c(C)cc(C(=O)COC(=O)c2ccc(Cl)c(S(=O)(=O)N3CCCC3)c2)c1C	none
CCOc1ccc(/C=N/NC(=O)c2[nH]ncc2Br)c(O)c1	PPC-1+TRAIL kill 56.8, TRAIL sens C8 78.9, FLuc inhib CS 91.0 | PPC-1 tox 55.5
N=c1n(CCN2CCCC2)c2ccccc2n1CC(O)c1ccc(Cl)c(Cl)c1 (centres undefined)	none | PPC-1 tox inactive
CC(C)NC(=O)c1ccc2c3n(nc2c1)-c1ccccc1CO3	PPC-1+TRAIL kill 90, TRAIL sens C8 91 (no result: FLuc inhib CS, FLuc act counter) | PPC-1 tox 90
COc1cc([N+](=O)[O-])ccc1N/C=C/C(=O)c1cccs1	PPC-1+TRAIL kill 89, TRAIL sens C8 89, FLuc inhib CS 93 | PPC-1 tox 90
CCOc1ccc(-c2ccc(SCC(=O)Nc3nnc(C)s3)nn2)cc1	PPC-1+TRAIL kill 74, TRAIL sens C8 62, FLuc inhib CS 65 | PPC-1 tox 75
COC(=O)CSc1nc2cc(OC)ccc2cc1C#N	PPC-1+TRAIL kill 69, TRAIL sens C8 71 | PPC-1 tox 63
O=c1cc(-c2ccccc2)[nH]c2nc3ccccc3n12	PPC-1+TRAIL kill 70, TRAIL sens C8 84, FLuc inhib CS 84 | PPC-1 tox 65
CCc1nnc(NC(=O)c2cc3c(s2)CCCCC3)s1	none (no result: PPC-1+TRAIL kill, FLuc inhib CS, FLuc act counter)
CCN(CC)C(=O)COc1ccc(/C(C)=N/NC(=O)c2ccccc2Br)cc1	none
CCOC(=O)C1(Cc2ccc(Cl)cc2)CCN(C(=O)c2cnc(C)cn2)CC1	none (no result: FLuc inhib CS, FLuc act counter)
CCCOc1ccc2c(=O)c(N3C(=O)c4ccccc4C3=O)c(C)oc2c1	none | PPC-1 tox inactive
CCOc1ccc2ccccc2c1/C=N/NC(=O)CNC(=O)c1ccccc1O	none (no result: PPC-1+TRAIL kill, FLuc inhib CS, FLuc act counter)
COc1ccc(-c2csc(C(O)c3cccc(OC)c3)n2)cc1 (centres undefined)	none (no result: PPC-1+TRAIL kill, MIN6 prolif, FLuc inhib CS, FLuc act counter)
COC(=O)[C@@]1(Sc2ccc(C)cc2)CC(=O)N(c2ccccc2)[C@@H]1c1ccccc1	none (no result: PPC-1+TRAIL kill, MIN6 prolif, FLuc inhib CS, FLuc act counter)
COc1ccc2c(c1)OC[C@H]1[C@@H]2N2C(=O)CNC(=O)[C@@]2(C)[C@H]1c1ccccc1	none (no result: PPC-1+TRAIL kill, FLuc inhib CS, FLuc act counter)
CC1CN(C(=O)c2ccc3c(c2)OCO3)CC(C)O1 (centres undefined)	none | PPC-1 tox inactive
CCCCN1C(=O)N(c2nnc(C(C)(C)C)s2)C(O)C1c1ccc(C)cc1 (centres undefined)	none (no result: FLuc inhib CS, FLuc act counter)
O=C(Nc1ccc(N2CCOCC2)cc1)c1cc2c(s1)CCCCC2	none
COc1ccc([N+](=O)[O-])cc1C(=O)NCCOc1ccc(Cl)cc1	none (no result: PPC-1+TRAIL kill, FLuc inhib CS, FLuc act counter)
CC(=O)N1CCN(c2ccccc2NC(=O)COc2ccc(Cl)cc2Cl)CC1	none | PPC-1 tox inactive
Cc1nn(C)c(C(=O)N/N=C/c2ccc(C(F)(F)F)cc2)c1[N+](=O)[O-]	none
CCCCN(C(=O)CSc1nnc(Nc2ccc(C)c(C)c2)s1)c1c(N)n(Cc2ccccc2)c(=O)[nH]c1=O	FLuc inhib CS 63 | PPC-1 tox inactive
Cc1csc(NC(=O)c2cc3c(s2)CCCC3)n1	PPC-1+TRAIL kill 66, TRAIL sens C8 78, FLuc inhib CS 94 | PPC-1 tox 69
Fc1ccccc1/C=N/Nc1nc(-c2ccccn2)nc2ccccc12	PPC-1+TRAIL kill 61 (no result: TRAIL sens C8, FLuc inhib CS, FLuc act counter, iPSC survival up) | PPC-1 tox inactive
CCOC(=O)c1sc(NC(=O)c2cccs2)cc1C	PPC-1+TRAIL kill 59.9, FLuc inhib CS 71.1 | PPC-1 tox 59.8
CCOC(=O)c1cc(S(=O)(=O)N2CCCC2)cn1C	none (no result: PPC-1+TRAIL kill, FLuc inhib CS, FLuc act counter)
C=CCn1c(N)cc(=O)nc1SC(C)C(=O)Nc1cccc2ccccc12 (centres undefined)	none | PPC-1 tox inactive
Cc1cccc(N2C(=S)NC3c4ccccc4OC2(C)C3C(=O)N(C)C)c1 (centres undefined)	none | PPC-1 tox inactive
Cc1ccc2nc(-c3ccc(NC(=O)COC(=O)c4cncc(Br)c4)cc3)sc2c1	PPC-1+TRAIL kill 50, TRAIL sens C8 70 (no result: MIN6 prolif) | PPC-1 tox inactive
Cc1ccc(-c2nc3cc(N)ccc3o2)cc1	PPC-1+TRAIL kill 63.4, TRAIL sens C8 69.8, FLuc inhib CS 88.8 | PPC-1 tox 60.8
CC[C@H](C)[C@@H](C(=O)NCCCCCCCCCCC(=O)N1CCN(C(=O)OC(C)(C)C)CC1)n1cc(CCCCCNC(=O)OC(C)(C)C)nn1	none (no result: PPC-1+TRAIL kill, FLuc inhib CS, FLuc act counter)
CCCNC(=O)c1ccc(-c2nc3ccccc3s2)s1	PPC-1+TRAIL kill 69.7, TRAIL sens C8 83.1, FLuc inhib CS 89.5 | PPC-1 tox 77.2
Cc1ccc(OCc2nnc(SCC(=O)NCc3ccccc3)n2C)cc1	none | PPC-1 tox inactive
Cn1c(=O)cc(OCCCC(=O)Nc2ccccn2)c2ccccc21	none
O=C(O)c1ccccc1NC(=O)C1CCCO1 (centres undefined)	none | PPC-1 tox inactive
Cc1ccc(CSC2=NCCN2C(=O)c2ccc(S(=O)(=O)N(C)C)cc2)cc1	none
N#Cc1ccc(C(=O)Nc2nc3ccccc3[nH]2)cc1	none (no result: PPC-1+TRAIL kill, FLuc inhib CS, FLuc act counter)
COc1cccc(CNC(=O)Cc2nc3nc(C)cc(C)n3n2)c1	none
CCc1ccc(Nc2nnc(SCC(=O)NCCN3C(=O)CSC3=O)s2)cc1	TRAIL sens C8 57.8, FLuc inhib CS 84.1 | PPC-1 tox inactive
CC1CCCN(S(=O)(=O)CCNC(=O)c2ccccc2)C1 (centres undefined)	none (no result: PPC-1+TRAIL kill, FLuc inhib CS, FLuc act counter)
Cc1csc(NC(=O)c2cc3c(s2)CCCCC3)n1	PPC-1+TRAIL kill 85, TRAIL sens C8 91, FLuc inhib CS 95 | PPC-1 tox 82
Cc1csc(NC(=O)c2ccc(N3CCCC3=O)cc2)n1	PPC-1+TRAIL kill 56, TRAIL sens C8 71, FLuc inhib CS 89 | PPC-1 tox 53
Cc1ccc2oc(-c3cccc(N)c3)nc2c1	PPC-1+TRAIL kill 55.0, TRAIL sens C8 62.6, FLuc inhib CS 87.5 | PPC-1 tox 55.6
Nc1ccccc1C(=O)NNC(=O)C(=O)/C=C(\O)c1ccccc1	none (no result: FLuc inhib CS, FLuc act counter)
O=C(N/N=C/c1ccc2c(c1)OCO2)c1ccccn1	PPC-1+TRAIL kill 58.5, TRAIL sens C8 72.9, FLuc inhib CS 87.8 | PPC-1 tox 59.8
CN(C)c1ccc(/C=N/NC(=O)c2ccn(C)n2)cc1	none (no result: FLuc inhib CS, FLuc act counter) | PPC-1 tox inactive
Cc1ccccc1C(=O)N/N=C/c1ccncc1	none
CCOc1cc(C(=O)OCC(=O)c2c[nH]c3ccccc23)ccc1OCC(=O)N1CCOCC1	none | PPC-1 tox inactive
CCCOc1ccc(-c2nc(SCc3ccccc3)[nH]c(=O)c2C#N)cc1OC	none (no result: PPC-1+TRAIL kill, FLuc inhib CS, FLuc act counter)
Cc1cccc(/C=N/Nc2nncc3ccccc23)c1	PPC-1+TRAIL kill 77, TRAIL sens C8 79, FLuc inhib CS 94 | PPC-1 tox 77
O=C(Cn1nc(C(F)F)cc1C1CC1)NCCC1=CCCCC1	none
COc1ccc2nc3cc(Cl)ccc3c(C#N)c2c1	none (no result: FLuc inhib CS, FLuc act counter)
COc1ccc(-c2nnc(-c3cc4ccccc4oc3=O)o2)cc1	none
